Assay results reported in ChEMBL document CHEMBL3992532, “Structure-Based Design of Macrocyclic Factor XIa Inhibitors: Discovery of the Macrocyclic Amide Linker” (J Med Chem, 2017).
Blank lines part the entries; values can stand above or below the molecule they belong to.

Experiments:
[1] = Half life in dog liver microsomes; type: ADME, Canis lupus familiaris, microsome
[2] = Inhibition of human chymotrypsin using MeO-SucArg-Pro-Tyr-pNA as substrate after 10 to 120 mins at 37 degC by spectrophotometric method
Summary of the method: (§1)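 Purified human proteases, 37 °C; reaction started by adding enzyme to substrate (up to 4× Km) ± inhibitor; compound from DMSO, 1% DMSO final except where noted. […] Buffers: FXIa, chymotrypsin, tPA, plasmin, urokinase in 50 mM HEPES pH 7.4, 145 mM NaCl, 5 mM KCl, 0.1% PEG 8000; FXa, thrombin, trypsin, plasma kallikrein, aPC in 100 mM Na phosphate pH 7.4, 200 mM NaCl, 0.5% PEG 8000; FIXa in 50 mM Tris pH 7.4, 100 mM NaCl, 5 mM CaCl2, 0.5% PEG 8000, 2% DMSO.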

Coagulation factor IX = Coagulation factor IX (Homo sapiens, UniProt P00740); assay: Inhibition of human coagulation factor 9a using methylsulfonyl-D-cyclohexylglycyl-Gly-Arg-AMC as substrate after 10 to 120 mins at 37 degC by spectrophotometric method; summary of the method: as §1
Sequence of Coagulation factor IX (P00740 47-191 limits assumed): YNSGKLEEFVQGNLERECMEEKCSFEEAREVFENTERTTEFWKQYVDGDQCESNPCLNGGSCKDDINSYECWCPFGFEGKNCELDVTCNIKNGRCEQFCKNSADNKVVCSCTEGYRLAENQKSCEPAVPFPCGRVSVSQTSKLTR
Sequence of Coagulation factor IX (P00740 227-461 limits assumed): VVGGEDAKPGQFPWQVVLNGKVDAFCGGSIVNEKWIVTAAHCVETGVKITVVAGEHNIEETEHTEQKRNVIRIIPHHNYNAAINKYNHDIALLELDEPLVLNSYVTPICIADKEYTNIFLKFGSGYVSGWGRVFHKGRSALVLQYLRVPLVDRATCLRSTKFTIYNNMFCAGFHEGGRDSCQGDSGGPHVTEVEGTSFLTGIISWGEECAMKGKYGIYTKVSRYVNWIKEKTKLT

[3] = Volume of distribution at steady state in Beagle dog at 0.19 mg/kg, iv administered as 10 mins infusion or 0.32 mg/kg, po via gavage administered as cassette dose by LC-MS/MS method; type: ADME, organism-based, Canis lupus familiaris; conditions: in vivo, read-out: Vdss
Summary of the method: (§2)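 Dog PK vehicles as footnoted: iv in 70% PEG 400/20% water/10% ethanol; po either 70% PEG 400/20% TPGS/10% ethanol or the same PEG 400/water/ethanol vehicle used for iv.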

Plasminogen = Plasminogen (Homo sapiens, UniProt P00747); assay: Inhibition of human plasmin using H-(D)-Val-Leu-LyspNA as substrate after 10 to 120 mins at 37 degC by spectrophotometric method; summary of the method: as §1
Sequence of Plasminogen (P00747 97-580 limits assumed): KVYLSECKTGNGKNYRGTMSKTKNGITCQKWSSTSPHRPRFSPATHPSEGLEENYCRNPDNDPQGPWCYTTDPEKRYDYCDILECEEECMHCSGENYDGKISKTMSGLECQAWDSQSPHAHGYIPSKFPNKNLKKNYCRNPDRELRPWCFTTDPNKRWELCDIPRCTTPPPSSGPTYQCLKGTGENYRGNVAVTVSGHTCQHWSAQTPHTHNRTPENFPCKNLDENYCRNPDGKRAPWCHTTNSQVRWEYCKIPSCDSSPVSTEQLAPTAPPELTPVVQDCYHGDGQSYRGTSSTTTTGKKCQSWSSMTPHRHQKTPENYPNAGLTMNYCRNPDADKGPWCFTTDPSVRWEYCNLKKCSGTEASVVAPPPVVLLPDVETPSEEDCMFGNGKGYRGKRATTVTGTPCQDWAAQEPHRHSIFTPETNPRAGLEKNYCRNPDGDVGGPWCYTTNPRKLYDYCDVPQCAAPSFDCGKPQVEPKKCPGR
Sequence of Plasminogen (P00747 581-810 limits assumed): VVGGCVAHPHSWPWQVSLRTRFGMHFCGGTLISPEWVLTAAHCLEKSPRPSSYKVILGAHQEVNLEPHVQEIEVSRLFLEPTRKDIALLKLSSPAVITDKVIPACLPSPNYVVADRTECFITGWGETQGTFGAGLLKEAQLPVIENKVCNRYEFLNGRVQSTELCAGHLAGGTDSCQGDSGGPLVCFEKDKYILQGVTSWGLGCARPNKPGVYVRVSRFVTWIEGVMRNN

Coagulation factor X = Coagulation factor X (Homo sapiens, UniProt P00742); assay: Inhibition of human coagulation factor 10a using N-benzoyl-Ile-Glu-(OH,OMe)-Gly-Arg-pNA as substrate after 10 to 120 mins at 37 degC by spectrophotometric method; summary of the method: as §1
Sequence of Coagulation factor X (P00742 41-179 limits assumed): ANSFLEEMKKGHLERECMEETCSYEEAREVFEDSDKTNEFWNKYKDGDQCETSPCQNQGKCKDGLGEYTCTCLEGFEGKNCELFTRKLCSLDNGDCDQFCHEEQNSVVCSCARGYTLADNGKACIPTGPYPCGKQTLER
Sequence of Coagulation factor X (P00742 235-488 limits assumed): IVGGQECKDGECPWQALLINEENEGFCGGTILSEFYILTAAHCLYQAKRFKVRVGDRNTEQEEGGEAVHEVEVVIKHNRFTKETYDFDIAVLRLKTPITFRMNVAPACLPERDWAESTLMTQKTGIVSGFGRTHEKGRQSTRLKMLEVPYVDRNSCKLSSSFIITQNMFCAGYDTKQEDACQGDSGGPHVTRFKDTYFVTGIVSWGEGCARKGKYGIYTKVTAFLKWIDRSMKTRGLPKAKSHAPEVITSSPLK

Canis familiaris [4] = assay: AUC in Beagle dog at 0.32 mg/kg, po administered via gavage as cassette dose by LC-MS/MS method; type: ADME, organism-based, Canis lupus familiaris; conditions: in vivo; summary of the method: as §2
[5] = Permeability from apical to basolateral side in human Caco2 cells; type: ADME, cell-based; conditions: Caco-2, read-out: permeability
[6] = target: Vitamin K-dependent protein C (Homo sapiens, UniProt P04070); assay: Inhibition of human activated protein C using pyroGlu-Pro-Arg-pNA as substrate after 10 to 120 mins at 37 degC by spectrophotometric method; summary of the method: as §1
Sequence of Vitamin K-dependent protein C (P04070 43-197 limits assumed): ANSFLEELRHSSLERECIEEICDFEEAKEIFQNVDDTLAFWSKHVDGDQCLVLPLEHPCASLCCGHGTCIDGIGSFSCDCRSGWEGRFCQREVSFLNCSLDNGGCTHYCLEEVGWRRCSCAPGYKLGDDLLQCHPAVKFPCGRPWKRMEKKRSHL
Sequence of Vitamin K-dependent protein C (P04070 212-461 limits assumed): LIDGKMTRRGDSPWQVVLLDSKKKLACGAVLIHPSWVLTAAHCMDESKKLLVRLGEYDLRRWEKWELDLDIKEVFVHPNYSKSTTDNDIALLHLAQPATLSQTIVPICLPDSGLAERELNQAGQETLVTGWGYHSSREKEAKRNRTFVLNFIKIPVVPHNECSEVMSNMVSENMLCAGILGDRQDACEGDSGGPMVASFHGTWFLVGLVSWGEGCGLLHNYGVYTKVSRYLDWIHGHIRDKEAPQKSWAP

[7] = target: Urokinase-type plasminogen activator (Homo sapiens, UniProt P00749); assay: Inhibition of human urokinase using pyro-Glu-Gly-Arg-pNA as substrate after 10 to 120 mins at 37 degC by spectrophotometric method; summary of the method: as §1
Canis familiaris [8] = assay: Oral bioavailability in Beagle dog at 0.32 mg/kg administered via gavage as cassette dose by LC-MS/MS method; type: ADME, organism-based, Canis lupus familiaris; conditions: in vivo; summary of the method: as §2
[9] = target: Tissue-type plasminogen activator (Homo sapiens, UniProt P00750); assay: Inhibition of human tissue plasminogen activator using methylsulfonyl-D-cyclohexylalanyl-GlyArg-pNA as substrate after 10 to 120 mins at 37 degC by spectrophotometric method; summary of the method: as §1
Sequence of Tissue-type plasminogen activator (P00750 whole entry, the tested form may be a part): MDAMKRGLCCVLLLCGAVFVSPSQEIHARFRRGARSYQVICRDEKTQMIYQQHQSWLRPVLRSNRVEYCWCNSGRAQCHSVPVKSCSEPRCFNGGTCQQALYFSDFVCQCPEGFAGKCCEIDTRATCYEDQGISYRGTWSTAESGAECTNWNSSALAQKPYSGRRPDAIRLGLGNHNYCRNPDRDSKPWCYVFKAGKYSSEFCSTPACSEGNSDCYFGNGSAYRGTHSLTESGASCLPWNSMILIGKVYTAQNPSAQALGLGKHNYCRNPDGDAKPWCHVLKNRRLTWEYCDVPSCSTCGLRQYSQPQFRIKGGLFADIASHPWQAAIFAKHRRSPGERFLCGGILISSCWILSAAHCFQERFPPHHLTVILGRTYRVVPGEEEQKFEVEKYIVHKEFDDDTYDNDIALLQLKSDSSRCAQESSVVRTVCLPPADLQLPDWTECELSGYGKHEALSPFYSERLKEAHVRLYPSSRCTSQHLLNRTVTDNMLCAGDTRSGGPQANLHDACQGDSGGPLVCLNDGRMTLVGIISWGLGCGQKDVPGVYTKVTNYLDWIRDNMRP

[10] = Half life in Beagle dog at 0.19 mg/kg, iv administered as 10 mins infusion or 0.32 mg/kg, po via gavage administered as cassette dose by LC-MS/MS method; type: ADME, organism-based, Canis lupus familiaris; conditions: in vivo; summary of the method: as §2
Plasma kallikrein = Plasma kallikrein (Homo sapiens, UniProt P03952); assay: Inhibition of human plasma kallikrein using H-(D)-Pro-Phe-Arg-pNA as substrate after 10 to 120 mins at 37 degC by spectrophotometric method; summary of the method: as §1
Sequence of Plasma kallikrein (P03952 20-390 limits assumed): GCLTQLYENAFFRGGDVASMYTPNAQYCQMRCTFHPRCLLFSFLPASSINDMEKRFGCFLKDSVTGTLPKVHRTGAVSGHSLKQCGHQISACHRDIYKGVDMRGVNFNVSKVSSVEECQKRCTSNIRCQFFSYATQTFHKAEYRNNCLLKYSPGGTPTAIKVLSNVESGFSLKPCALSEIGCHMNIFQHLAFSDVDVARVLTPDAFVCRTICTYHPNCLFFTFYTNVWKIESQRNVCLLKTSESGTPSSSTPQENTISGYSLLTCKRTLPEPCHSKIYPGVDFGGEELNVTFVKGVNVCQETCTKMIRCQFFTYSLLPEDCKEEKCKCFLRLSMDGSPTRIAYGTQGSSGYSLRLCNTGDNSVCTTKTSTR
Sequence of Plasma kallikrein (P03952 391-638 limits assumed): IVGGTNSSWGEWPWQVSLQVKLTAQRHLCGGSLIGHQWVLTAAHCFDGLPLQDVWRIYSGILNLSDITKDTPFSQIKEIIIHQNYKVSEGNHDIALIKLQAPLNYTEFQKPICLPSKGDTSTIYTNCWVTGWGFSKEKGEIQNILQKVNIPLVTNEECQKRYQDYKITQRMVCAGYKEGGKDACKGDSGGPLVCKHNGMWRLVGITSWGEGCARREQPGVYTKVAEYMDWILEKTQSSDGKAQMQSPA

Prothrombin = Prothrombin (Homo sapiens, UniProt P00734); assay: Inhibition of human thrombin using pyroGlu-Pro-Arg-pNA as substrate after 10 to 120 mins at 37 degC by spectrophotometric method; summary of the method: as §1
[11] = Inhibition of human trypsin using N-benzoyl-Ile-Glu-(OH,OMe)-Gly-Arg-pNA as substrate after 10 to 120 mins at 37 degC by spectrophotometric method; summary of the method: as §1
Coagulation factor XII = target: T1, Coagulation factor XII (Homo sapiens, UniProt P00748); assay: Inhibition of human coagulation factor 12a using H-(D)-CHT-Gly-Arg-pNA as substrate after 10 to 120 mins at 25 degC by spectrophotometric method
T1 sequence (P00748 whole entry): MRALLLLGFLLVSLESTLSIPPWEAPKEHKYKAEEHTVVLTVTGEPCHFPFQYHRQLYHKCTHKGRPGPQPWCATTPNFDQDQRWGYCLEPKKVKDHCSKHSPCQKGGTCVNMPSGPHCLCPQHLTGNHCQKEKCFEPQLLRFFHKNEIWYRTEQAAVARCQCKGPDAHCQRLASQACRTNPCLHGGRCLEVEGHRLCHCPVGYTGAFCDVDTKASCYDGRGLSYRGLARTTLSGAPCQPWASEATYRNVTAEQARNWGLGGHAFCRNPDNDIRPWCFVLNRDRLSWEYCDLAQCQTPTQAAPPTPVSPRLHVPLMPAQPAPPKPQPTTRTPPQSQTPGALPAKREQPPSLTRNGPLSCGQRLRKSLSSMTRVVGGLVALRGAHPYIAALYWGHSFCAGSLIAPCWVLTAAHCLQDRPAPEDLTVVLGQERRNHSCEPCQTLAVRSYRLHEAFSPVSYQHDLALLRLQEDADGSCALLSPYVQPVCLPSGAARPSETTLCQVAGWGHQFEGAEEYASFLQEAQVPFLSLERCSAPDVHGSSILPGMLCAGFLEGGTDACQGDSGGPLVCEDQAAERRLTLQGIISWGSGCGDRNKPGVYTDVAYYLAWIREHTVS

[12] = Half life in human liver microsomes; type: ADME, microsome
[13] = Protein binding in dog plasma; type: ADME, cell-free, Canis lupus familiaris; conditions: read-out: PPB (converted)
Coagulation factor VII = target: T2, Coagulation factor VII (Homo sapiens, UniProt P08709); assay: Inhibition of human coagulation factor 7a using H-(D)-Ile-Pro-Arg-pNA as substrate after 10 to 120 mins at 25 degC by spectrophotometric method
T2 sequence (P08709 whole entry): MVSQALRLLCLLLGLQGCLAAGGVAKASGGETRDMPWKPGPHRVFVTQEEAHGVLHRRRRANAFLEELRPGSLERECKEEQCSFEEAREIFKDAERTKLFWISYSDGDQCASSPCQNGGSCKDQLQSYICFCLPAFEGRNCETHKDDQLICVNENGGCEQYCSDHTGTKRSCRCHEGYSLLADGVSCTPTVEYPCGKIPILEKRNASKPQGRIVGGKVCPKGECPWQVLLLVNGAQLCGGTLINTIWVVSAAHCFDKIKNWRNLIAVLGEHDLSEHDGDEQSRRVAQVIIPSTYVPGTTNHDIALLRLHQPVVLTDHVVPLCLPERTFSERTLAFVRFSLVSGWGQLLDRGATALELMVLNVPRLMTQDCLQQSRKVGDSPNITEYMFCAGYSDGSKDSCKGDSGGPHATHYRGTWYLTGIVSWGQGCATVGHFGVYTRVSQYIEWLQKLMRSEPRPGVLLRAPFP

Plasma = assay: Anticoagulant activity in human plasma assessed as concentration required to produce 50% increase in activated partial thromboplastin time; type: functional
Summary of the method: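 Citrated (one-tenth volume 0.11 M) plasma from healthy volunteers, spun 2,000 g 10 min, kept on ice; 10 mM DMSO stock diluted in plasma, up to 7 concentrations; aPTT on automated coagulometer, duplicates as mean ratio to baseline; EC1.5x (50% prolongation) by linear interpolation, as total plasma concentration.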

[14] = Oral bioavailability in Beagle dog at 0.35 mg/kg administered via gavage as cassette dose by LC-MS/MS method; type: ADME, organism-based, Canis lupus familiaris; conditions: in vivo; summary of the method: as §2
Canis familiaris [15] = assay: Volume of distribution at steady state in Beagle dog at 0.2 mg/kg, iv administered as 10 mins infusion or 0.35 mg/kg, po via gavage administered as cassette dose by LC-MS/MS method; type: ADME, organism-based, Canis lupus familiaris; conditions: in vivo; summary of the method: as §2
Coagulation factor XI = Coagulation factor XI (Homo sapiens, UniProt P03951); assay: Inhibition of human coagulation factor 11a using pyroGlu-Pro-Arg-pNA as substrate after 10 to 120 mins at 37 degC by spectrophotometric method; summary of the method: as §1
Sequence of Coagulation factor XI (P03951 19-387 limits assumed): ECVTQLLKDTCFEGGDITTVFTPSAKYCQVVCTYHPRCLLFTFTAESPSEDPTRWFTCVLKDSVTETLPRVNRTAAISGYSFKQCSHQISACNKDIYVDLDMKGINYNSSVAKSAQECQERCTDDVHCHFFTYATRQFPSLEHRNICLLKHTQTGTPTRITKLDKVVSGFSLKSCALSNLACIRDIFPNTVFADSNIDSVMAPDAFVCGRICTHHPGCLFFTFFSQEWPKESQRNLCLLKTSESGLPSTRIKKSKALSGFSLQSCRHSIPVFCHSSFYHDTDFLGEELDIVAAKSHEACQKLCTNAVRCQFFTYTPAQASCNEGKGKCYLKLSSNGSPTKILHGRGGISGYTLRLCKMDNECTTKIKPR
Sequence of Coagulation factor XI (P03951 388-625 limits assumed): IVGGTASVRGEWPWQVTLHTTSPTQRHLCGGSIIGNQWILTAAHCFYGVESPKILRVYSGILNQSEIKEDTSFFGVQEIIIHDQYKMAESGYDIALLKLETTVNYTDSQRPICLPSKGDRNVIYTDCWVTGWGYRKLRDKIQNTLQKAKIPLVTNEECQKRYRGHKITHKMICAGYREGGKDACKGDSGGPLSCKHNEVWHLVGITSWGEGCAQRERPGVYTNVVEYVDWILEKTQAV

Canis familiaris [16] = assay: Half life in Beagle dog at 0.2 mg/kg, iv administered as 10 mins infusion or 0.35 mg/kg, po via gavage administered as cassette dose by LC-MS/MS method; type: ADME, organism-based, Canis lupus familiaris; conditions: in vivo; summary of the method: as §2

half-life [1]: > 120 min
Ki [2]: 1500 nM
Ki (Coagulation factor IX): > 27.1 µM
Vd [3]: 1.8 L/kg
Ki (Plasminogen): > 14.2 µM
Ki (Coagulation factor X): > 13.3 µM
AUC (Canis familiaris [4]): 2.5 nM·h
Papp A→B [5]: < 1.5 ×10⁻⁶ cm/s
Ki [6]: > 21.5 µM
Ki [7]: 5.05 µM
F (Canis familiaris [8]): 1%
Ki [9]: > 6.15 µM
half-life [10]: 72 min
Ki (Plasma kallikrein): 16 nM
Ki (Prothrombin): > 11.5 µM
Ki [11]: 1520 nM
Ki (Coagulation factor XII): > 3.05 µM
half-life [12]: 41 min
fraction unbound [13]: 0.085
Ki (Coagulation factor VII): 1670 nM
SMILES: COC(=O)Nc1ccc2c(c1)NC(=O)CC/C=C/C[C@H](NC(=O)/C=C/c1cc(Cl)ccc1-n1cnnn1)c1nc-2c[nH]1
EC1.5 (Plasma): 0.27 µM

half-life [1]: > 120 min
bioavailability [14]: 0%
Vdss (Canis familiaris [15]): 3.9 L/kg
Ki (Coagulation factor XI): 3.2 nM
Papp A→B [5]: < 1.5 ×10⁻⁶ cm/s
half-life [12]: 34 min
fraction unbound [13]: 0.066
t1/2 (Canis familiaris [16]): 1.1 h
SMILES: COC(=O)Nc1ccc2c(c1)NC(=O)CCCCC[C@H](NC(=O)/C=C/c1cc(Cl)ccc1-n1cnnn1)c1nc-2c[nH]1
EC1.5 (Plasma): 1.2 µM
